Data set [1] in a line: Inhibition of chymotrypsin activity of proteasome beta5 subunit in Leishmania donovani amastigotes infected in human THP-1 cells incubated for 96 hrs by INMAC assay. The note with it: THP-1, 96 h, read-out: pEC50 (converted).
A short description of data set [2]: Cytotoxicity against human THP-1 cells. The class given is toxicity, cell-based.
Data set [3] can be described thus: Solubility of the compound in FaSSIF at pH 6.5 measured after 4 hrs by HPLC-UV analysis. The class given is physicochemical. Conditions: for solubility at 4 h: FaSSIF, pH 6.5.
Data set [4] is described as follows: Intrinsic clearance in mouse liver microsomes. It counts as ADME, Microsome. For orientation: Microsomes from liver hold many membrane-bound enzymes, among them those of drug oxidation.
Data set [5] in a line: Genotoxicity against Salmonella typhimurium by Ames test. It counts as toxicity. Conditions: salmonella enterica subsp. enterica serovar typhimurium. For orientation: In the Ames test, an excess of revertant colonies over the control signals mutagenicity.
The test system of data set [6] is Leishmania donovani. The experiment in a line: Antileishmanial activity against amastigote stage of Leishmania donovani MHOM/ET/67/HU3 infected in BALB/c mouse assessed as reduction in parasitemia at 25 mg/kg, po bid for 10 days. The class given is functional, organism-based. The note with it: time 10.0 day.
Data set [7] concerns Leishmania donovani. The experiment in a line: Antileishmanial activity against amastigote stage of Leishmania donovani MHOM/ET/67/HU3 infected in po dosed BALB/c mouse assessed as reduction in parasitemia administered twice a day for 10 days. It counts as functional. Conditions: MHOM/ET/67/HU3, 240 h, time 10 day.
A short description of data set [8]: Kinetic aqueous solubility of the compound by CLND method. The class given is physicochemical. The note with it: buffer; read-out: Kinetic_solubility.
A short description of data set [9]: Metabolic stability of the compound in human plasma assessed as parent compound remaining measured after 3 hrs. The class given is ADME, cell-free. Conditions: read-out: Stability.
Data set [10] in a line: Metabolic stability of the compound in mouse plasma assessed as parent compound remaining measured after 3 hrs. The note with it: read-out: Stability. It counts as ADME, cell-free.
Data set [11] can be described thus: Time during which drug concentration exceeds EC90 for inhibition of chymotrypsin activity of proteasome beta5 subunit in Leishmania donovani amastigotes infected in human THP-1 cells in NMRI mouse blood at 10 mg/kg, po by UPLC-MS/MS analysis. It counts as organism-based. The note with it: in vivo. In short, it runs like this:
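Mice received a single 10 mg/kg oral dose, with a separate 3 mg/kg iv arm in the same PK study. Blood levels were followed over time, and time above the EC90 threshold was taken from the oral blood profile.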

Data set [12] in a line: Time during which drug concentration exceeds EC90 for inhibition of chymotrypsin activity of proteasome beta5 subunit in Leishmania donovani amastigotes infected in human THP-1 cells in NMRI mouse blood at 50 mg/kg, po by UPLC-MS/MS analysis. It counts as organism-based. The note with it: in vivo. In short, it runs like this:
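Not measured directly. Time above EC90 at 50 mg/kg po was projected from the 10 mg/kg oral mouse blood profile, assuming exposure rises linearly with dose.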

Another data set has as its system THP-1. Conditions: Leishmania donovani, time 96.0 hrs.

Values after ≈ are worked out from the molar mass of the structure shown. Active and inactive are the calls of the source.

By solubility is commonly meant how much of the substance goes into solution per volume. High values mean much dissolved substance, low ones little dissolved substance. Turning to `O=C(Nc1ccc(F)c(-c2ccn3c(N4CCOCC4)cnc3n2)c1)N1CCCC1` [GSK-3494245], the EC50 in data set [1] was 1.58 µM. In [2], this compound gave an EC50 not below 63.1 µM. This compound also yielded a solubility at 4 h in data set [3] of 440 µM (≈ 181 µg/mL). In [4], this compound gave a CLH of 0.8 mL/min/g. Further, the Activity result in [5] is listed as “Non-Toxic”. Besides, the result in the data set with Leishmania donovani [6] was Active. Besides, in the data set with Leishmania donovani [7], the ED90 is 16 mg/kg and the ED99 was 30 mg/kg.
`O=C(Nc1cccc(-c2cc3ncc(-c4ccccc4)cn3n2)c1)N1CCCC1`: the EC50 in data set [2] is more than 50.1 µM.
As for `C[C@@H]1CN(c2cnc3nc(-c4cc(NC(=O)N5CCCC5)ccc4F)ccn23)CCO1`, the solubility kinetic in data set [8] was 345 µM (≈ 146 µg/mL). Also, in [1], the EC50 was 1 µM. Moreover, the concentration in solution in data set [3] (solubility at 4 h) came to 1580 µM (≈ 670 µg/mL). In [4], this compound showed a CLH of 1.8 mL/min/g.
`O=C(Nc1cccc(-c2cc3cc(N4CCOCC4)nnc3o2)c1)N1CCCC1` showed an EC50 in data set [2] of more than 50.1 µM.
`O=C(Nc1ccc(F)c(-c2cn3cc(N4CCOCC4)cnc3n2)c1)N1CCCC1`: the figures for the EC50 in [1] and in data set [2] were 0.631 µM and more than 50.1 µM, respectively. The solubility at 4 h in data set [3] came out at 15 µM (≈ 6.16 µg/mL). For the same compound, the CLH in data set [4] was less than 0.5 mL/min/g. In addition, the remaining at 3 h in data set [9] and in [10] was 100% each time. Moreover, the “T>EC90” value is 2 h in [11] and more than 6 h in data set [12]. Also, the Activity result in data set [5] was “Toxic”. This compound also showed a pEC90 with THP-1 of 5.7.
`O=C(Nc1cnnc(-c2cn3cc(N4CCOCC4)cnc3n2)c1)N1CCCC1` gave an EC50 in data set [2] of more than 50.1 µM. This compound also came in with a CLH in data set [4] of less than 0.5 mL/min/g.
`O=C(Nc1cccc(-c2nc3ccccc3o2)c1)c1ccco1` gave an EC50 in data set [2] of more than 50.1 µM. Also, the Activity entry in [5] was “Toxic”.
Consider `O=C(Nc1ccc(F)c(-c2cn3ncc(N4CCOCC4)cc3n2)c1)N1CCCC1`, for which, in [2], the EC50 is more than 50.1 µM.
`O=C(Nc1ccc(F)c(-c2ccn3c(N4CCNCC4)cnc3n2)c1)N1CCCC1` showed an EC50 in [2] of more than 50.1 µM. The compound also gave a CLH in data set [4] of less than 0.5 mL/min/g.
In the case of `C[C@H]1CN(c2cnc3nc(-c4cc(NC(=O)N5CCCC5)ccc4F)ccn23)CCO1`, the solubility kinetic in [8] is not below 362 µM. Further, the EC50 in data set [1] is 1.26 µM. Besides, the solubility at 4 h in data set [3] came to 1320 µM (≈ 561 µg/mL). In data set [4], the CLH is 2.7 mL/min/g.
Compound `O=C(Nc1cccc(-c2cn3cc(N4CCOCC4)cnc3n2)n1)N1CCCC1` showed an EC50 in data set [2] of more than 50.1 µM. This compound gave a CLH in data set [4] of less than 0.5 mL/min/g.
In turn, `O=C(Nc1nccc(-c2cn3cc(N4CCOCC4)cnc3n2)n1)N1CCCC1` gave an EC50 in data set [2] of more than 50.1 µM. The compound further showed a solubility in data set [3] (simulated gi fluid, pH 6.5, 4 h) of more than 2500 µM. The compound further came in with a CLH in data set [4] of less than 0.5 mL/min/g.
In the case of `O=C(Nc1ccc(F)c(-c2nc3cc(N4CCOCC4)cnn3n2)c1)N1CCCC1`, the EC50 is 0.794 µM in [1] and more than 50.1 µM in data set [2]. In addition, in data set [3], the solubility at 4 h is 182 µM (≈ 74.9 µg/mL). The compound also registered a CLH in [4] of 0.7 mL/min/g.
The compound `O=C(Nc1ccc(F)c(-c2cc3nc(N4CCOCC4)cnc3[nH]2)c1)N1CCCC1` showed an EC50 in [2] of more than 50.1 µM.
With `O=C(Nc1ccc(F)c(-c2cnn3c(-c4ccccc4)cnc3n2)c1)N1CCCC1`, the EC50 in [1] was 1.26 µM; in [2] it was more than 50.1 µM. The compound also displayed a solubility at 4 h in [3] of 3 µM (≈ 1.21 µg/mL). In data set [4], this compound showed a CLH of 3.3 mL/min/g.
Regarding `O=C(Nc1cccc(-c2nc3ncccc3o2)c1)c1ccco1`, the figures for the EC50 in [1] and in data set [2] were 6.31 µM and more than 50.1 µM, respectively. Further, the CLH in [4] stood at 24 mL/min/g.
`Cn1c(-c2cc(NC(=O)N3CCCC3)ccc2F)cc2cc(N3CCOCC3)cnc21` showed an EC50 in data set [2] of more than 50.1 µM.
`O=C(Nc1cc(-c2cn3cc(N4CCOCC4)cnc3n2)ncn1)N1CCCC1` had an EC50 in data set [2] of more than 50.1 µM. The same compound had a CLH in data set [4] of less than 0.5 mL/min/g.
For `O=C(Nc1ccc(F)c(-c2nc3ncc(N4CCOCC4)cn3n2)c1)N1CCCC1`, in data set [4], the CLH is less than 0.5 mL/min/g.
In data set [2], `O=C(Nc1cncc(-c2cn3cc(N4CCOCC4)cnc3n2)n1)N1CCCC1` gave an EC50 of more than 50.1 µM. Moreover, in [4], the CLH was less than 0.5 mL/min/g.
Regarding `CC(=O)N1CCN(c2cnc3nc(-c4cc(NC(=O)N5CCCC5)ccc4F)ccn23)CC1`, the EC50 in data set [2] was more than 50.1 µM.
With `O=C(Nc1cccc(-c2cc3cc(-c4ccccc4)cnc3[nH]2)c1)N1CCCC1`, in [2], the EC50 was more than 50.1 µM.
With `O=C1CN(c2cnc3nc(-c4cc(NC(=O)N5CCCC5)ccc4F)ccn23)CCN1`, the EC50 in data set [2] is more than 50.1 µM.
As to `COc1ccc(NC(=O)N2CCCC2)cc1-c1cn2cc(N3CCOCC3)cnc2n1`, the EC50 in data set [2] is more than 50.1 µM. Besides, the CLH in data set [4] was less than 0.5 mL/min/g.
In [3], `O=C(Nc1ccc(F)c(-c2cn3nc(N4CCOCC4)cnc3n2)c1)N1CCCC1` displayed a solubility at 4 h of 32 µM (≈ 13.2 µg/mL). Moreover, the Activity entry in [5] is listed as “Toxic”.

Source of the values: ChEMBL document CHEMBL5149983, “Scaffold-Hopping Strategy on a Series of Proteasome Inhibitors Led to a Preclinical Candidate for the Treatment of Visceral Leishmaniasis” (J Med Chem, 2021).
